# A selection: hits, their analogues and other compounds. The true share with any hit is near 3%.
# S1P3 agonist – agonists of human S1P3 receptor; Q99500; S1P3 NFAT-BLA reporter cells, agonism, FRET ratio; relative to 1 µM S1P, basal subtracted; activation, % at 4.5 µM; 60,000 compounds, 0.1% hits; AID 373;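 active means activation above the screen-wide mean plus 3 SD, cut at about 4.5% in these data, passing the limit was not always enough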
# Target sequence (Q99500 whole entry, looked up): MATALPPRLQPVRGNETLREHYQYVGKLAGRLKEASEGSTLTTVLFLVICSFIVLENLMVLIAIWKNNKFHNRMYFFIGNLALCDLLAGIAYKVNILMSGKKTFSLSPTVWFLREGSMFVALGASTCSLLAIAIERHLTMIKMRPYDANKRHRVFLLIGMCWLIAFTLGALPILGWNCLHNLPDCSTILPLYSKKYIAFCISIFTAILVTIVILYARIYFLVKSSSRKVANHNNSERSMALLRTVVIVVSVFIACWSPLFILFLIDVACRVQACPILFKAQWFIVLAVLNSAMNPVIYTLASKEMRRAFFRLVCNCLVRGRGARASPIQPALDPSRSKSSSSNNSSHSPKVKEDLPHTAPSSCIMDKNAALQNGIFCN
#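 Assay system: CHO cells stably expressing human S1P3, Gα16 and NFAT-β-lactamase reporter. Timing: overnight plating, 4 h compound 37 °C, 2 h substrate RT. Signal: β-lactamase FRET emission ratio 460/535 nm. Measure: percent activation versus median 1 µM S1P response, basal-subtracted, per plate. Repeats: primary screen single test, confirmation screen in triplicate.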
# 5HT1E ag – 5-HT1E (human) receptor agonism | activation, % at 6 µM | P28566 | 65,000 compounds, 0.69% hits | CHO 5-HT1E Ga15 NFAT-bla reporter, FRET; 0% DMSO wells, 100% control agonist wells | AID 574;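 active means activation above a set limit, the screen-wide mean activation plus 3 SD, cut at about 8.5% in these data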;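 further: 100% = positive control agonist at 1 µM giving full maximal response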
# 5HT1a ag – activates the human 5-HT1a serotonin receptor; P08908; CHO 5-HT1a Ga15 NFAT-bla reporter, FRET ratio; 0% basal, 100% maximal reference agonist; activation, % at 10 µM; 65,000 compounds, 0.56% hits; AID 567;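 active means activation above the screen-wide mean activation plus 3 SD, cut at about 19% in these data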;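 further: 0% = DMSO wells and 100% = 5-CT at EC100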
# 5-HT1A blocker – blocks the human serotonin 5-HT1a receptor; P08908; CHO 5-HT1a Ga15 NFAT-bla reporter, antagonist mode; inhibition, % at 10 µM; 62,000 compounds, 0.68% hits; AID 612;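 active means inhibition above the mean of all tested compounds plus 3 SD, cut at about 43% in these data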;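 further: receptor stimulated by 5-CT agonist at 100 nM near EC80; beta-lactamase reporter measured by ratiometric fluorescence of a cleavable substrate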
# S1P1 ag pot – activates or potentiates agonism at human S1P1 receptor. S1P1 CRE-bla cells, forskolin, beta-lactamase FRET, potentiator mode; S1P1 agonist co-added at EC20, 2 nM; 100% = saturating reference agonist, 0% = basal. 56,000 compounds, 0.57% hits. activation, % at 9.5 µM. P21453. AID 449;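 active means activation above a cutoff set at the mean activation of all tested compounds plus 3 SD, cut at about 54% in these data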;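 further: forskolin at 4 µM as EC80 and the EC20 agonist is SEW2871; 100% = SEW2871 at its EC100 plus forskolin at EC80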
# 5HT1E antag – 5-HT1E (human) receptor antagonism | AID 571 | inhibition, % at 6 µM | 65,000 compounds, 0.99% hits | P28566 | CHO 5-HT1E Ga15 NFAT-bla reporter, FRET, antagonist;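 active means inhibition above a set limit, the mean inhibition across every tested compound plus 3 SD, cut at about 29% in these data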;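 further: signal is the 460 over 535 nm emission ratio of beta-lactamase substrate; 0% = agonist plus DMSO wells and 100% = wells without agonist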
# The depositor's hits bear a star; nt = no result given.
SMILES,S1P3 agonist,5HT1E ag,5HT1a ag,5-HT1A blocker,S1P1 ag pot,5HT1E antag
Cc1ccc(-c2nnc(SCc3ccccc3F)o2)cc1,-0.1,-0.7,0.3,3.6,92.6*,-1.0
Cc1ccccc1N1CCN(Cc2cccc(C(=O)O)c2)CC1,-0.8,21.8*,-0.4,8.2,-5.7,4.0
CC(=O)N1CCc2cc(S(=O)(=O)NCCCN3CCN(Cc4ccccc4)CC3)ccc21,nt,34.7*,-0.7,16.3,nt,-3.3
CC1CN(C2CCN(S(=O)(=O)c3ccccc3)CC2)CC(C)O1 (stereo not drawn),-3.5,-0.7,-0.7,nt,10.9,52.3*
Cc1cc(C(=O)N2CCN(C(c3ccccc3)c3ccccc3)CC2)no1,4.7,-0.8,0.7,-3.8,69.4*,-2.1
N#C/C(=C/c1ccc(N2CCCCCC2)o1)c1ccc(F)cc1,-2.2,-0.1,-4.9,87.3*,128.7,89.7*
CCn1c(Cc2ccc(OC)cc2)nnc1SCC(=O)Nc1nc2ccccc2s1,-0.4,0.9,1.3,-10.2,15.7,-4.0
OCCN1CCN(c2nc(-c3ccccc3)c3cc(Cl)ccc3n2)CC1,4.6*,6.6,17.9,-19.6,-40.7,6.2
COc1ccc(OC)c(NC(=O)C2CCCCC2C(=O)O)c1 (stereo not drawn),-0.4,15.1*,-0.4,-11.9,-11.5,-4.8
COC(=O)c1[nH]c2cc(OC)ccc2c1NC(=O)c1ccc2c(c1)OCO2,nt,0.8,114.8*,-4.2,nt,-10.0
Cc1ccc(Cn2c(Sc3nnc(C)s3)nc3c2c(=O)[nH]c(=O)n3C)cc1,-1.0,-0.2,-0.6,-4.4,1.1,40.6*
CCCC(=O)Nc1cccc(NC(=O)c2ccc3c(c2)OCO3)c1,-0.8,13.7*,-1.3,5.3,-10.9,2.7
CCCc1cc(C(N)=O)c(NC(=O)c2cc(C)on2)s1,-0.6,-0.6,0.8,15.9,15.0,-3.8
Cc1cc(NC(=O)CSc2nnc(Cc3ccccc3)o2)no1,-0.6,0.6,-0.3,-4.5,nt,6.7
COCCCNC(=O)c1c(N)n(-c2cccc(S(N)(=O)=O)c2)c2nc3ccccc3nc12,1.0,2.9,5.8,-25.3,-14.1,-2.3
CN(C)c1ccc(-c2nn3c(-c4ccc(Cl)cc4Cl)nnc3s2)cc1,-0.3,-0.9,-0.2,17.1,6.6,37.4*
CC1(C)CC(NC(=O)c2coc(=O)c(Br)c2)CC(C)(C)N1,0.1,0.7,-1.3,-1.9,-20.1,-5.5
CC1(C)Cc2c(c(=S)nc(-c3ccccc3)n2CCOCCO)CO1,nt,17.7*,-0.3,-19.8,nt,7.5
O=C(Nc1ccc(Cc2ccc(NC(=O)C3CC3)c(O)c2)cc1O)C1CC1,-0.8,-0.5,-4.6,9.1,2.1,-8.5
Cc1ccc(C2C3CN(C(C)C)CC=C3C(C#N)=C(N)C2(C#N)C#N)cc1 (stereo not drawn),1.8,3.6,31.7*,nt,26.3,-18.1
CC1(C)CC(=O)C(C=NCc2ccc3c(c2)OCO3)=C(O)C1,-0.7,-0.3,-3.1,-5.1,-19.0,4.5
CCOC(=O)c1ccccc1NC(=O)c1ccc(NS(C)(=O)=O)cc1,0.0,-0.8,1.2,8.9,nt,33.9*
CCCNC(=O)c1c(N)n(-c2cccc(OC)c2)c2nc3ccccc3nc12,1.9,8.7*,41.7*,-25.9,-151.4,-11.2
COc1ccc(CCN2C(=O)c3[nH]nc(-c4ccccc4O)c3C2c2ccccc2)cc1OC (stereo not drawn),-1.0,0.9,0.6,34.7,-2.0,6.0
CN1CCN(c2nc(-c3ccccc3)c3cc(Cl)ccc3n2)CC1,12.7,8.0,30.2*,-30.3,-41.1,-0.5
SMILES,S1P3 agonist,5HT1E ag,5HT1a ag,5-HT1A blocker,S1P1 ag pot,5HT1E antag
CCCCC(=O)NC1=NC(=O)C(C)(C)S1,-0.4,-0.7,-4.2,1.8,-20.6,10.1
Cc1ccc(C)c(/C(O)=C2\C(=O)C(=O)N(CCCN(C)C)C2c2cccnc2)c1 (stereo not drawn),nt,1.1,0.0,-7.1,nt,-11.5
COc1ccccc1C(=O)n1nc(-c2ccccc2)nc1NCc1ccco1,-1.0,-0.6,-1.6,44.4*,-26.1,0.5
CCCCn1nc(NC(=O)c2cccs2)c2cc3cc(OC)ccc3nc21,1.2,4.5,21.8*,0.5,-1.0,19.5
COc1ccccc1NC(=O)C1=C(C)NC2=C(C(=O)CCC2)C1c1ccc2c(c1)OCO2 (stereo not drawn),0.4,-0.2,0.8,4.9,16.8,-2.5
CCCCOc1ccc(CN(C)c2ncnc(N)n2)cc1,-6.1,-0.5,-0.3,nt,4.2,31.8*
O=c1oc2c(CN3CCCCCC3)c(O)ccc2cc1-c1nc2ccccc2[nH]1,-0.3,1.0,-1.1,15.0,25.8,30.5*
COc1ccccc1-n1nnnc1SCc1ccccc1,-0.9,-0.6,-0.5,10.0,-6.7,11.8
Cc1ccc(-c2noc(CCC(=O)NCCc3ccccc3Cl)n2)cc1,-1.0,21.0*,-0.9,14.1,0.0,1.5
Cc1sc(NC(=O)c2ccco2)c(C(c2cccnc2)N2CCN(c3ccc(F)cc3)CC2)c1C (stereo not drawn),-0.1,3.5,2.3,-0.2,-26.7,-17.8
O=C(C1CCN(S(=O)(=O)c2ccc(F)cc2)CC1)N1CC=C(c2ccccc2)CC1,nt,-0.7,0.4,-5.7,nt,-7.6
COc1ccc(C)cc1-n1nnnc1SCc1cc(=O)n2cc(C)ccc2n1,-0.1,-0.2,-1.3,7.4,28.3,9.2
CC1CCN(C(=O)CN2C(=O)c3ccccc3S2(=O)=O)CC1,-0.6,-0.6,37.9*,0.5,-12.4,-7.3
CC1CCCCN1S(=O)(=O)c1ccc2c(c1)CCN2C(=O)C1CCC1 (stereo not drawn),-1.3,0.7,-2.6,4.0,-32.5,12.1
Cc1nnc(SCC(=O)N2CCC(c3noc4ccc(F)cc34)CC2)s1,-0.2,0.7,-2.4,24.3,68.7*,16.1
Cc1cc(NC(=O)CCS(=O)(=O)c2nc(-c3ccccc3)cc(C(F)(F)F)n2)no1,-1.0,0.3,1.4,61.0*,nt,40.0*
CCOC(=O)N1CC=C2C(C#N)=C(N)C(C#N)(C#N)[C@H](c3ccc(OCC)c(OCC)c3)[C@H]2C1,-0.4,0.9,2.1,-9.2,10.3,-7.3
Cc1ccc(S(=O)(=O)NC(=O)c2cc(C)n(CCCn3ccnc3)c2C)cc1,-0.3,-0.1,-1.1,15.9,-3.9,0.5
CN(C)c1nc2n(c(=O)n1)C(C#N)CS2 (stereo not drawn),-3.9,-0.5,2.5,nt,5.0,-0.7
Oc1ccc(CNc2ccccc2)c2cccnc12,-0.2,0.3,-1.1,9.8,-17.2,-11.0
CCS(=O)(=O)Nc1ccc(-c2ccc(NS(=O)(=O)CC)c(OC)c2)cc1OC,-0.5,0.3,1.6,-5.8,nt,2.1
COc1ccc(CNC(=O)CCc2nc(-c3ccccc3F)no2)c(OC)c1,-1.3,-1.3,-1.9,3.4,-17.1,3.5
CCCCOc1ccc(C2C3CN(C(=O)OCC)CC=C3C(C#N)=C(N)C2(C#N)C#N)cc1OC (stereo not drawn),0.4,1.6,46.1*,-4.7,-21.4,-5.8
CCCCSc1nc(C)c(CC(=O)OC)c(=O)[nH]1,-0.5,-1.6,-0.4,5.5,-3.2,7.9
